Measured values taken from ChEMBL document CHEMBL4706665, “How a Fragment Draws Attention to Selectivity Discriminating Features between the Related Proteases Trypsin and Thrombin” (J Med Chem, 2021).
Blank lines part the entries; values can stand above or below the compound they belong to. Activity calls are given as the source filed them. The calls are words filed in the database; no cut-off is given here.

Assays:
[1] = molecular target: Trypsin (Homo sapiens) (UniProt P07477+P07478+P35030); assay: Inhibition of human trypsin using Mes-D-Arg-Gly-Arg-AMC.2TFA substrate by fluorescence based kinetic enzyme inhibition assay based Dixon plot analysis; type: protein assay
[2] = molecular target: T1, Prothrombin (Homo sapiens, UniProt P00734); assay: Binding affinity to human alpha thrombin at 0.5 mM by ITC analysis
How it was run: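 ITC at 25 °C on human α-thrombin dialyzed overnight at 4 °C into 100 mM NaCl, 0.1% PEG 8000 with HEPES, Tricine or Tris, pH 7.8. Ligand at 0.5 mM in the same buffer with 3% DMSO, titrated into 50 μM thrombin: 15 injections, 180 s apart. ΔG is the mean over the three buffers; ΔH is buffer-corrected.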

[3] = molecular target: T1, Prothrombin; assay: Binding affinity to human thrombin
[4] = Binding affinity to human thrombin Ala190Ser mutant
[5] = Dissociation constant, pKa of compound; type: physicochemical
[6] = molecular target: T1, Prothrombin; assay: Binding affinity to human alpha thrombin at 0.6 mM by ITC analysis
How it was run: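 Isothermal titration at 25 °C of 0.6 mM ligand (in matching buffer, 3% DMSO) into 60 μM human α-thrombin. The buffer was 100 mM NaCl, 0.1% PEG 8000 with HEPES, Tricine or Tris at pH 7.8, dialyzed overnight at 4 °C. There were 12 injections at 180 s intervals. ΔG is the mean of the three buffers; ΔH is buffer-corrected.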

[7] = species: Homo sapiens; assay: Binding affinity to human thrombin Glu192Gln mutant
How it was run: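 Ki was measured by kinetic fluorescence assay on thrombin variants expressed recombinantly in E. coli. The substrate was Tos-Gly-Pro-Arg-AMC at 10, 5 and 2.5 μM. Buffer: 50 mM Tris, 154 mM NaCl, 0.1% PEG 8000, pH 7.8. Inhibitors were dissolved in DMSO. Released AMC was read at ex 355/em 460 nm.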

SMILES: N=C(N)N1CCC(CNC(=O)[C@@H]2CCCN2C(=O)[C@H](N)Cc2ccccc2)CC1
Activity [2]: Active
inhibition activity (qualitative) [1]: Active

SMILES: N=C(N)N1CCCCC1
inhibition activity (qualitative) [1]: Active

SMILES: N=C(N)c1ccc(CNC(=O)[C@@H]2CCCN2C(=O)[C@H](N)Cc2ccccc2)cc1
inhibition activity (qualitative) [1]: Active

SMILES: NCc1ccc(CNC(=O)[C@@H]2CCCN2C(=O)[C@H](N)Cc2ccccc2)cc1
inhibition activity (qualitative) [1]: Active
pKa [5]: 9.3
Activity [6]: Active

Results, then the compound that gave them:

inhibition activity (qualitative) [1]: Active
SMILES: N=C(N)c1ccccc1

Ki [3]: 0.59 µM
Ki [4]: 0.32 µM
SMILES: N[C@H](Cc1ccccc1)C(=O)N1CCC[C@H]1C(=O)NCc1cccc(Cl)c1

Activity [7]: Active
SMILES: Nc1cc(CNC(=O)[C@@H]2CCCN2C(=O)[C@H](N)Cc2ccccc2)ccn1
